Shown are actives, neighbours in structure and some others; about 2.2% of the full set was active somewhere.
DNMT1 block – human DNMT1 methyltransferase inhibitors, primary screen, biochemical, molecular beacon, fluorescence, HinP1I cleavage, uHTS; DNA (cytosine-5)-methyltransferase 1 (Homo sapiens), P26358; inhibition (reported as % activation of signal), % at 10 µM; actives 0.83% (n = 360,000); AID 588458, 2011; in the data active = inhibition above about 50%
GRK2 aptamer HTS – compounds blocking aptamer binding on GRK2 – biochemical, human GRK2, bead flow cytometry, HTS, primary screen | inhibition of aptamer binding, % at 10 µM | Beta-adrenergic receptor kinase 1 (Homo sapiens), P25098 | actives 0.59% (n = 330,000) | FAM-aptamer displacement from GRK2;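 active = inhibition of aptamer binding above 40%, roughly 3 SD of noise, on plates passing a quality check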;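 also: median bead fluorescence of bound FAM aptamer so fluorescent compounds give negative values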
LMPTP block – LMPTP phosphatase inhibitors, primary screen, biochemical, fluorescence intensity, uHTS; Low molecular weight phosphotyrosine protein phosphatase (Homo sapiens), P24666; recombinant LMPTP-A, OMFP fluorogenic substrate; inhibition, % at 20 µM; actives 0.22% (n = 360,000);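 active = compounds that cut the enzyme signal by at least half of the control window in the single-dose screen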;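 also: plate controls were DMSO wells with enzyme plus substrate for no effect and substrate without enzyme for full effect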
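Material: LMPTP-A; amount: 0.625 nM enzyme; doses: single 20 µM dose; times: reaction 50 min, room temperature, dark; technique: fluorescence intensity of OMFP turnover product; benchmarks: no-enzyme and uninhibited controls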
Scp1 inh – Scp-1 phosphatase inhibitors, primary screen, biochemical, colorimetric, uHTS; AID 493091, 2011; actives 0.88% (n = 340,000); Carboxy-terminal domain RNA polymerase II polypeptide A small phosphatase 1 (Homo …; Recombinant Scp1, phosphopeptide, malachite green phosphate absorbance; inhibition, % at 20 µM;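 active = inhibition above about 50% at 20 µM, limit read from the data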;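 also: plate controls were DMSO wells with enzyme for no effect and wells lacking enzyme for full effect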
Target sequence (Q9GZU7 76-261 limits assumed): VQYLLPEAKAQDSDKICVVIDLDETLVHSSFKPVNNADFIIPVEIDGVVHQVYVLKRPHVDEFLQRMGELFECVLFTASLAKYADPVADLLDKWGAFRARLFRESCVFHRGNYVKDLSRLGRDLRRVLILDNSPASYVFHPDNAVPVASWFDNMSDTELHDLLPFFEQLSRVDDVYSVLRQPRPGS
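Times: enzyme reaction 45 min at room temperature, colour 5 min, stabilisation 30 min. Material: SCP-1 catalytic fragment, aa 76-261. Medium: Acidic Tris acetate buffer with magnesium and detergent. Signal: colorimetric free-phosphate detection, absorbance 630 nm. Read-out basis: % inhibition of SCP-1 phosphate liberation. Reagent: Phosphorylated 17-residue peptide substrate.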
STEP inh – STEP phosphatase inhibitors, primary screen, biochemical, fluorescence intensity, uHTS. Tyrosine-protein phosphatase non-receptor type 5 (Homo sapiens), P54829. recombinant STEP, OMFP fluorogenic substrate. inhibition, % at 20 µM. actives 0.25% (n = 360,000);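 active = inhibition at 20 µM, scaled per plate between control wells, above about 37%, limit read from the data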;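 also: 0% = DMSO with enzyme and substrate and 100% = substrate only without enzyme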
Target sequence (P54829 whole entry, looked up): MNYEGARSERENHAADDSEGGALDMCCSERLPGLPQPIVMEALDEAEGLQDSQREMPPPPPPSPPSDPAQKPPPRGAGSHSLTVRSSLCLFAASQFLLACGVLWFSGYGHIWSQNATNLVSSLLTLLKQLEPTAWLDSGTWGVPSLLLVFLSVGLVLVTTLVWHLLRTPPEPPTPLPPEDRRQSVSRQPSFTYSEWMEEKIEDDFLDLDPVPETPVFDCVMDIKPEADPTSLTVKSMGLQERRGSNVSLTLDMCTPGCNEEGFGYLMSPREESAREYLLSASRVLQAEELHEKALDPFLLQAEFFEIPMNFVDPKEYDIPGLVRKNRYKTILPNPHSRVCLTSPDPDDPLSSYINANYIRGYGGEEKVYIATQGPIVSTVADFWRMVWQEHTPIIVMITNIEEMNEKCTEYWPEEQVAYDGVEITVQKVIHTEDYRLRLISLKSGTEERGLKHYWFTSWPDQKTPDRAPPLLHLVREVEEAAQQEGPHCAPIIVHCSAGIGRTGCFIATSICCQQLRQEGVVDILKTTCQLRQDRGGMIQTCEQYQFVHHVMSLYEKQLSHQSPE
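material = STEP tyrosine phosphatase | reagent = fluorogenic phosphatase substrate OMFP at 25 µM final | doses = single compound dose of 20 µM, 1% DMSO final | schedule = 20 min reaction, room temperature, in the dark | measured by = fluorescence, 480/540 nm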
SUMO1-SIM PPI – modulators of SUMO1 protein-protein interactions, primary screen, biochemical, uHTS | inhibition, % at 20 µM | Small ubiquitin-related modifier 1 (Homo sapiens), P63165 | SUMO1 binding to a labelled peptide, TR-FRET, 1 h | actives 0.33% (n = 360,000) | AID 602429, 2012; in the data active = inhibition above about 37%
GRK2 inh confirm – GRK2 aptamer-displacing inhibitors, retest, confirmation, biochemical, cherry pick 1, bead flow cytometry; shares compounds with GRK2 aptamer HTS; bead-bound GRK2, FAM-aptamer displacement; aptamer displacement, % at 10 µM; actives 4% (n = 2,000); AID 504451, 2011;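 active = aptamer displacement above 40%, near three times the noise of non-fluorescent compounds, on plates passing quality checks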;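 also: negative values mostly reflect intrinsic compound fluorescence rather than true enhancement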
FAM quench CP1 – quenches fluorescent RNA aptamer, GRK2 hit artifact. fluorescence response (% of DMSO), % at 10 µM. Carboxyfluorescein RNA aptamer on beads, flow cytometry quenching; active compounds read low. AID 504580. shares compounds with GRK2 aptamer HTS. 2,000 tested, under 10 active;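 active = compounds that quench the bead-bound fluorescent RNA probe, cutting fluorescence to under half of the solvent control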;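 also: counterscreen run without GRK2 so only probe quenching by compound is measured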
GRK2 CP2 – GRK2 aptamer-displacing inhibitors, hit retest, confirmation, biochemical, cherry pick 2, bead flow cytometry | shares compounds with GRK2 aptamer HTS | inhibition of aptamer binding, % at 10 µM | bead-bound GRK2, FAM-aptamer displacement | 360 tested, under 10 active | AID 504782, 2011;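 active = inhibition of aptamer binding above 40%, about triple the noise seen with nonglowing compounds, on plates passing quality control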;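 also: negative values mostly come from compounds that fluoresce themselves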
FAM quench SP – quenches fluorescent RNA aptamer, GRK2 hit artifact | carboxyfluorescein RNA aptamer beads, flow cytometry quenching; active compounds read low | fluorescence response vs DMSO, % at 10 µM | AID 588494 | shares compounds with GRK2 aptamer HTS | 360 tested, under 10 active;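 active = response vs DMSO under 50%, meaning signal dropped by over half, treated as fluorescence quencher; inconclusive = no clear call, values can overlap the other calls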;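 also: labelled aptamer on streptavidin beads without GRK2 as a quench counter-screen; 100% = bead fluorescence of DMSO wells and lower means quenching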
Active calls of the source: *.

What do the screens show for `CCN(CC)CCNC(=O)CNC(=O)c1nn(-c2ccc(OC)c(OC)c2)c(=O)c2ccccc12`?
DNMT1 block: 2; GRK2 aptamer HTS: 0; LMPTP block: 0; Scp1 inh: -15; STEP inh: 3; SUMO1-SIM PPI: -12; GRK2 inh confirm: 1; FAM quench CP1: 99

Results for COc1cccc(-c2cccc3c2NC(=O)C3(C)Cc2ccccc2F)c1 (stereo unspecified) ?
DNMT1 block: 6; LMPTP block: 2; STEP inh: 2; SUMO1-SIM PPI: 1

Results for COc1ccc(CN(C)C(=O)c2ccc(NC(=O)CC3SC(N4CCCC4)=NC3=O)cc2)c(OC)c1 (stereo unspecified) ?
DNMT1 block: 0; GRK2 aptamer HTS: 54*; LMPTP block: 0; Scp1 inh: 1; STEP inh: -1; SUMO1-SIM PPI: 1; GRK2 inh confirm: 0; FAM quench CP1: 96

How did CCOc1cc(-c2ccccc2)nc2c1CN(S(=O)(=O)c1ccc(C)cc1)C(c1cccc(Cl)c1)C2 (stereo unspecified) do in these assays?
LMPTP block: 2; SUMO1-SIM PPI: 4

Results for O=C(O)C1C2C=CC(C3CC23)C1C(=O)O (stereo unspecified) ?
DNMT1 block: 16; GRK2 aptamer HTS: 18; LMPTP block: -1; Scp1 inh: 10; STEP inh: 5; SUMO1-SIM PPI: -2; GRK2 CP2: 6; FAM quench SP: 101

How did O=C(c1[nH]c(C(F)(F)F)nc1-c1ccccc1)N1CCN(C(=O)C2CCCO2)CC1 (stereo unspecified) do in these assays?
DNMT1 block: 3; LMPTP block: -3; STEP inh: 4; SUMO1-SIM PPI: 2

Results for Cc1ccc(NC(=O)CCc2nnc3ccc(NCc4ccco4)nn23)nc1 ?
DNMT1 block: 4; GRK2 aptamer HTS: 0; LMPTP block: -1; Scp1 inh: 12; STEP inh: -6; SUMO1-SIM PPI: 5

Results for O=C1NCCN(Cc2ccc(-c3ccccc3)cc2)C1CC(=O)N1CCN(CCO)CC1 (stereo unspecified) ?
DNMT1 block: -2; GRK2 aptamer HTS: 100*; LMPTP block: 1; Scp1 inh: -2; STEP inh: 0; SUMO1-SIM PPI: -1; GRK2 inh confirm: 0; FAM quench CP1: 81

Results for O=c1[nH]cnc2onc(-c3ccc(F)cc3)c12 ?
DNMT1 block: -1; GRK2 aptamer HTS: 12; LMPTP block: 1; Scp1 inh: -15; STEP inh: -4; SUMO1-SIM PPI: 6; GRK2 inh confirm: 1; FAM quench CP1: 95

Results for COc1ccc(/C=N/NC(=O)CNC(=O)c2ccncc2)cc1OC ?
DNMT1 block: 0; GRK2 aptamer HTS: 0; LMPTP block: -1; Scp1 inh: -10; STEP inh: -3; SUMO1-SIM PPI: -10

What do the screens show for `CN(CCO)C(=O)c1c(NC(=O)c2ccccc2)sc2c1CCCC2`?
DNMT1 block: 5; GRK2 aptamer HTS: 42*; LMPTP block: -1; Scp1 inh: 0; STEP inh: -2; SUMO1-SIM PPI: 1; GRK2 inh confirm: 1; FAM quench CP1: 95

Results for CCCCN1C(C(=O)Nc2ncccn2)=C(O)c2ccccc2S1(=O)=O ?
DNMT1 block: -13; GRK2 aptamer HTS: 4; LMPTP block: 0; Scp1 inh: -9; STEP inh: 1; SUMO1-SIM PPI: 5; GRK2 inh confirm: -1; FAM quench CP1: 96

How did COc1ccc(CN2C(=O)C(CC(C)C)Nc3ncnc(N4CCOCC4)c32)cc1 (stereo unspecified) do in these assays?
DNMT1 block: -1; GRK2 aptamer HTS: 97*; LMPTP block: 0; Scp1 inh: 2; STEP inh: 3; SUMO1-SIM PPI: 2; GRK2 inh confirm: 0; FAM quench CP1: 96

How did CCCCc1c(-c2ccccc2OC)ncn1Cc1cccc(-c2ccccc2)c1 do in these assays?
LMPTP block: 11; SUMO1-SIM PPI: 14

How did CC(C)(C)c1ccc(S(=O)(=O)NC(=O)C2(C)CCN2C(=O)c2cccc3ccccc23)cc1 (stereo unspecified) do in these assays?
DNMT1 block: 1; LMPTP block: -3; STEP inh: 1; SUMO1-SIM PPI: 6

Results for CCN1C(=O)[C@H]2[C@@H](c3ccc(OC)cc3)N[C@]3(CCCN(CC4CCCCC4)C3=O)[C@H]2C1=O ?
DNMT1 block: 6; LMPTP block: -2; STEP inh: -3; SUMO1-SIM PPI: 4

Results for O=S(=O)(Nc1ccc(F)cc1)N1CCOCC1 ?
DNMT1 block: -2; GRK2 aptamer HTS: 0; LMPTP block: 0; Scp1 inh: -7; STEP inh: 2; SUMO1-SIM PPI: 2

How did CN1CCOC(=O)/C1=N/Nc1cc(Cl)ccc1Cl do in these assays?
DNMT1 block: -2; GRK2 aptamer HTS: 57*; LMPTP block: 1; Scp1 inh: 0; STEP inh: -3; SUMO1-SIM PPI: -3; GRK2 inh confirm: -6; FAM quench CP1: 96

What do the screens show for `N#Cc1ccccc1C[C@H](N)C(=O)NC[C@H]1O[C@@H](n2cnc3c(N)ncnc32)[C@H](O)[C@@H]1O`?
DNMT1 block: -41; LMPTP block: 0; STEP inh: -2; SUMO1-SIM PPI: 34

Source: PubChem (several laboratories)
